What was measured:
Hepatitis C virus [1] = assay: Antiviral activity against HCV1b con1 infected in human HuH7 cells assessed as inhibition of viral replication after 24 hrs in presence of 50% normal human serum; format: functional, organism-based, Hepacivirus hominis; settings: Con1, Huh-7, 24 h
Procedure, shortened: (§1)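 Cell-based HCV replicon assay giving IC50. Genotype 1b replicon run with 10% fetal bovine serum or with 50% normal human serum. Genotype 2a replicon run with 10% FBS.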

[2] = Inhibition of HCV NS3/4A protease expressed Escherichia coli after 1 hr by time-resolved fluorescence assay; set-up: species or system Hepacivirus hominis
Procedure, shortened: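 Binding assay against genotype 1b HCV NS3/4A protease, read by time-resolved fluorescence; potency expressed as Ki.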

[3] = AUC in Sprague-Dawley rat plasma at 5 mg/kg, po after 4 hrs; format: ADME, organism-based; set-up: time < 4 hr, dose 5 mg/kg, route oral
Procedure, shortened: (§2)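 Rat PK screen: 5 mg/kg given orally in PEG400, n = 2; plasma AUC calculated from a 4 h experiment, and liver concentration measured at 4 h after dosing.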

Hepatitis C virus [4] = assay: Antiviral activity against HCV1b con1 infected in human HuH7 cells assessed as inhibition of viral replication after 24 hrs in presence of 10% fetal bovine serum; format: functional, organism-based, Hepacivirus hominis; settings: Con1, Huh-7, 24 h; procedure, shortened: as §1
[5] = Drug level in Sprague-Dawley rat liver at 5 mg/kg, po after 4 hrs; format: ADME, organism-based; set-up: dose 5 mg/kg, route oral; settings: read-out: Drug uptake; procedure, shortened: as §2
Hepatitis C virus [6] = assay: Antiviral activity against HCV2a infected in human HuH7 cells assessed as inhibition of viral replication after 24 hrs in presence of 10% fetal bovine serum; format: functional, organism-based, Hepacivirus hominis; settings: genotype 2a, Huh-7, 24 h; procedure, shortened: as §1

Compound	AUC at 4 h [3] [µM·h]	IC50 (Hepatitis C virus [4]) [nM]	concentration at 4 h [5] [µM]	IC50 (Hepatitis C virus [6]) [nM]	IC50 (Hepatitis C virus [1]) [nM]	Ki [2] [nM]
C=C[C@@H]1C[C@]1(NC(=O)[C@@H]1C[C@@H]2CN1C(=O)[C@H](C(C)(C)C)NC(=O)OCCCCCc1cc(C(F)(F)F)c3ccnc(c3c1)O2)C(=O)NS(=O)(=O)C1CC1	–	21	–	–	410	0.25
C=C[C@@H]1C[C@]1(NC(=O)[C@@H]1C[C@@H]2CN1C(=O)[C@H](C(C)(C)C)NC(=O)OCCCCCc1cc(OC(F)(F)F)c3ccnc(c3c1)O2)C(=O)NS(=O)(=O)C1CC1	1.6	50	8.8	–	4400	0.75
C=C[C@@H]1C[C@]1(NC(=O)[C@@H]1C[C@@H]2CN1C(=O)[C@H](c1ccccc1)NC(=O)OCCCCCc1ccc3ccnc(c3c1)O2)C(=O)NS(=O)(=O)C1CC1	–	–	–	–	–	1
C=C[C@@H]1C[C@]1(NC(=O)[C@@H]1C[C@@H]2CN1C(=O)[C@H](C(C)(C)C)NC(=O)OCCCCCc1cc(S(C)(=O)=O)c3ccnc(c3c1)O2)C(=O)NS(=O)(=O)C1CC1	–	280	–	–	> 1000	0.11
C=C[C@@H]1C[C@]1(NC(=O)[C@@H]1C[C@@H]2CN1C(=O)[C@H](C1CCOCC1)NC(=O)OCCC/C=C/c1ccc3ccnc(c3c1)O2)C(=O)NS(=O)(=O)C1CC1	0.5	9	< 0.2	–	20	0.07
C=C[C@@H]1C[C@]1(NC(=O)[C@@H]1C[C@@H]2CN1C(=O)[C@H](C1CCC1)NC(=O)OCCCCCc1ccc3ccnc(c3c1)O2)C(=O)NS(=O)(=O)C1CC1	–	7	–	–	130	0.18
C=C[C@@H]1C[C@]1(NC(=O)[C@@H]1C[C@@H]2CN1C(=O)[C@H](c1c[nH]c3ccccc13)NC(=O)OCCC/C=C/c1ccc3ccnc(c3c1)O2)C(=O)NS(=O)(=O)C1CC1	0.07	20	0.4	–	–	2
C=C[C@@H]1C[C@]1(NC(=O)[C@@H]1C[C@@H]2CN1C(=O)[C@H](C(C)(C)C)NC(=O)OCCCCCc1ccc3ccnc(c3c1)O2)C(=O)NS(=O)(=O)C1CC1	0.27	8.7	–	–	46	0.18
C=C[C@@H]1C[C@]1(NC(=O)[C@@H]1C[C@@H]2CN1C(=O)[C@H](C1CCOCC1)NC(=O)OCCCCCc1ccc3ccnc(c3c1)O2)C(=O)NS(=O)(=O)C1CC1	0.8	15	0.09	–	34	0.07
C=C[C@@H]1C[C@]1(NC(=O)[C@@H]1C[C@@H]2CN1C(=O)[C@H](C1Cc3ccccc3C1)NC(=O)OCCC/C=C/c1ccc3ccnc(c3c1)O2)C(=O)NS(=O)(=O)C1CC1	0.15	5	4.5	–	20	0.07
C=C[C@@H]1C[C@]1(NC(=O)[C@@H]1C[C@@H]2CN1C(=O)[C@H](C(C)(C)C)NC(=O)OCCCCCc1cc(OCC)c3ccnc(c3c1)O2)C(=O)NS(=O)(=O)C1CC1	6.9	6	15.2	–	500	0.37
C=C[C@@H]1C[C@]1(NC(=O)[C@@H]1C[C@@H]2CN1C(=O)[C@H](C1CCCCC1)NC(=O)OCCCCCc1ccc3ccnc(c3c1)O2)C(=O)NS(=O)(=O)C1CC1	3.1	4.5	29.8	–	181	0.15

Second part, led by results:

AUC at 4 h [3] [µM·h]	IC50 (Hepatitis C virus [4]) [nM]	concentration at 4 h [5] [µM]	IC50 (Hepatitis C virus [6]) [nM]	Compound	IC50 (Hepatitis C virus [1]) [nM]	Ki [2] [nM]
0.67	2.5	46.9	–	C=C[C@@H]1C[C@]1(NC(=O)[C@@H]1C[C@@H]2CN1C(=O)[C@H](C1CCCCC1)NC(=O)OCCC/C=C/c1ccc3ccnc(c3c1)O2)C(=O)NS(=O)(=O)C1CC1	78	0.063
2.5	3	13.2	6	C=C[C@@H]1C[C@]1(NC(=O)[C@@H]1C[C@@H]2CN1C(=O)[C@H](C1CCCCC1)NC(=O)OCCCCCc1cc(OC)c3ccnc(c3c1)O2)C(=O)NS(=O)(=O)C1CC1	60	0.05
0.28	2	5.8	–	C=C[C@@H]1C[C@]1(NC(=O)[C@@H]1C[C@@H]2CN1C(=O)[C@H](C(C)(C)C)NC(=O)OCCCCCc1cc(Br)c3ccnc(c3c1)O2)C(=O)NS(=O)(=O)C1CC1	170	0.04
2.1	2.5	12.5	–	C=C[C@@H]1C[C@]1(NC(=O)[C@@H]1C[C@@H]2CN1C(=O)[C@H](C(C)(C)C)NC(=O)OCCCCCc1cc(CC)c3ccnc(c3c1)O2)C(=O)NS(=O)(=O)C1CC1	90	0.14
4.2	2	9.2	–	C=C[C@@H]1C[C@]1(NC(=O)[C@@H]1C[C@@H]2CN1C(=O)[C@H](C1CCCC1)NC(=O)OCCC/C=C/c1ccc3ccnc(c3c1)O2)C(=O)NS(=O)(=O)C1CC1	40	0.1
17.7	2.7	33.2	–	C=C[C@@H]1C[C@]1(NC(=O)[C@@H]1C[C@@H]2CN1C(=O)[C@H](C(C)(C)C)NC(=O)OCCCCCc1cc(OC)c3ccnc(c3c1)O2)C(=O)NS(=O)(=O)C1CC1	35	0.04
0.36	4.5	18.6	–	C=C[C@@H]1C[C@]1(NC(=O)[C@@H]1C[C@@H]2CN1C(=O)[C@H](C(C)(C)C)NC(=O)OCCC/C=C/c1ccc3ccnc(c3c1)O2)C(=O)NS(=O)(=O)C1CC1	14	0.04
0.18	2	16	11	C=C[C@@H]1C[C@]1(NC(=O)[C@@H]1C[C@@H]2CN1C(=O)[C@H](C1CCCC1)NC(=O)OCC(C)(C)CCCc1ccc3ccnc(c3c1)O2)C(=O)NS(=O)(=O)C1CC1	10	0.02
1.4	2.3	24.5	–	C=C[C@@H]1C[C@]1(NC(=O)[C@@H]1C[C@@H]2CN1C(=O)[C@H](C(C)(C)C)NC(=O)OCCCCCc1cc(I)c3ccnc(c3c1)O2)C(=O)NS(=O)(=O)C1CC1	56	0.03
18.1	2	8	–	C=C[C@@H]1C[C@]1(NC(=O)[C@@H]1C[C@@H]2CN1C(=O)[C@H](C1CCCC1)NC(=O)OCCCCCc1cc3c(nccc3cc1OC)O2)C(=O)NS(=O)(=O)C1CC1	80	0.03
9.6	3	3	–	C=C[C@@H]1C[C@]1(NC(=O)[C@@H]1C[C@@H]2CN1C(=O)[C@H](C(C)(C)C)NC(=O)OCCCCCc1cc3c(nccc3cc1OC)O2)C(=O)NS(=O)(=O)C1CC1	113	0.04
1.8	2	12.6	–	C=C[C@@H]1C[C@]1(NC(=O)[C@@H]1C[C@@H]2CN1C(=O)[C@H](C(C)(C)C)NC(=O)OCCCCCc1cc(SC)c3ccnc(c3c1)O2)C(=O)NS(=O)(=O)C1CC1	34	0.03
0.43	3	10	–	C=C[C@@H]1C[C@]1(NC(=O)[C@@H]1C[C@@H]2CN1C(=O)[C@H](Cc1ccccc1)NC(=O)OCCC/C=C/c1ccc3ccnc(c3c1)O2)C(=O)NS(=O)(=O)C1CC1	–	0.65
